pIC50: −log10 of the molar value. Calls of active or inactive are those of the source. No cut-off for these calls is given here.
Key:
[1] = target: T1, 5-hydroxytryptamine receptor 6 (Homo sapiens, UniProt P50406); experiment: Antagonist activity at human 5-HT6 receptor expressed in human HeLa cells assessed as inhibition of 5-HT-induced cAMP accumulation at 10 uM pretreated for 10 mins before 5-HT addition measured after 30 mins; format: functional, cell-based
In short: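 HeLa cells stably expressing human 5-HT6 receptor, grown at 37 °C in 5% CO2/95% air, suspended in PBS with 2 mM IBMX. Compound pretreatment 10 min, then 100 nM 5-HT stimulation for 30 min. cAMP measured by HTRF (d2-labeled cAMP plus cryptate anti-cAMP antibody, 1 h at room temperature), excitation 314 nm, emission 668 and 620 nm. Single-point inhibition read at […].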

[2] = target: T1, 5-hydroxytryptamine receptor 6; experiment: Antagonist activity at human 5-HT6 receptor expressed in human HeLa cells assessed as inhibition of 5-HT-induced cAMP accumulation pretreated for 10 mins before 5-HT addition measured after 30 mins; format: functional, cell-based
[3] = target: CYP2D6 (Homo sapiens, UniProt P10635); experiment: Inhibition of human CYP2D6 assessed as residual activity using quinidine as […] at 10 uM relative to control; format: ADME; details: probe quinidine, read-out: Activity
[4] = Metabolic stability in human liver microsomes assessed as compound remaining after 30 mins; format: ADME, Microsome; details: read-out: Stability
In short: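 Compounds incubated with human hepatic microsomes; percent of parent concentration remaining at 30 min.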

[5] = target: CYP2C9 (Homo sapiens, UniProt P11712); experiment: Inhibition of human CYP2C9 assessed as residual activity using sulfaphenazol as […] at 10 uM relative to control; format: ADME; details: read-out: Activity
[6] = target: CYP2C19 (Homo sapiens, UniProt P33261); experiment: Inhibition of human CYP2C19 assessed as residual activity using miconazole as […] at 10 uM relative to control; format: ADME; details: probe miconazole, read-out: Activity
[7] = target: CYP3A4 (Homo sapiens, UniProt P08684); experiment: Inhibition of human CYP3A4 assessed as residual activity using ketoconazole as […] at 10 uM relative to control; format: ADME; details: probe ketoconazole, read-out: Activity
[8] = target: T2, CYP1A2 (Homo sapiens, UniProt P05177); experiment: Inhibition of human CYP1A2 assessed as residual activity using alpha-naphthoflavon as […] at 10 uM relative to control; format: ADME; details: read-out: Activity
T2 sequence (P05177 whole entry): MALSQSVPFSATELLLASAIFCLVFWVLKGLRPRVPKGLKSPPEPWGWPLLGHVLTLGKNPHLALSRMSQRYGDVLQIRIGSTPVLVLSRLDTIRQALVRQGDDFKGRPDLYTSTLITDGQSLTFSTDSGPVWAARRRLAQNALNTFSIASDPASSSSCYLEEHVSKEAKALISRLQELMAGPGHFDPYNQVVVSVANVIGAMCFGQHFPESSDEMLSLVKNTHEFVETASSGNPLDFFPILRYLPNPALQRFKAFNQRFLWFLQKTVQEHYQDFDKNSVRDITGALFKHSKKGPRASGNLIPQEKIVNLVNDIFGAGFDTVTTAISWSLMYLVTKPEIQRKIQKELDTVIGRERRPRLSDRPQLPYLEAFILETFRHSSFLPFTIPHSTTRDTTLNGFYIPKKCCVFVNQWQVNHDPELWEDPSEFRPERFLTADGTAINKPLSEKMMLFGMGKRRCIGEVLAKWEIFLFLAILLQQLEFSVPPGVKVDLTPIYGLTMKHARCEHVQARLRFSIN

[9] = tested on: Rattus norvegicus; experiment: Antiallodynic activity in rat spinal nerve ligation neuropathic pain mechanical allodynia model at 100 mg/kg, po after 1 to 3 hrs; format: functional, organism-based; design: dose 100 mg/kg
In short: (§1)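 Cold and mechanical allodynia assessed at hours after a single oral 100 mg/kg dose, n = 4 per group; gabapentin 100 mg/kg po as reference.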

[10] = tested on: Rattus norvegicus; experiment: Antiallodynic activity in rat spinal nerve ligation neuropathic pain mechanical allodynia model at 100 mg/kg, po after 5 hrs; format: functional, organism-based; design: dose 100 mg/kg; in short: as §1
[11] = organism: Rattus norvegicus; experiment: Ratio of gabapentin antiallodynic activity to compound antiallodynic activity in rat spinal nerve ligation neuropathic pain cold allodynia model; format: functional
[12] = tested on: Rattus norvegicus; experiment: Antiallodynic activity in rat spinal nerve ligation neuropathic pain cold allodynia model at 100 mg/kg, po after 1 to 5 hrs; format: functional, organism-based; design: dose 100 mg/kg; in short: as §1

T1 sequence (P50406 whole entry): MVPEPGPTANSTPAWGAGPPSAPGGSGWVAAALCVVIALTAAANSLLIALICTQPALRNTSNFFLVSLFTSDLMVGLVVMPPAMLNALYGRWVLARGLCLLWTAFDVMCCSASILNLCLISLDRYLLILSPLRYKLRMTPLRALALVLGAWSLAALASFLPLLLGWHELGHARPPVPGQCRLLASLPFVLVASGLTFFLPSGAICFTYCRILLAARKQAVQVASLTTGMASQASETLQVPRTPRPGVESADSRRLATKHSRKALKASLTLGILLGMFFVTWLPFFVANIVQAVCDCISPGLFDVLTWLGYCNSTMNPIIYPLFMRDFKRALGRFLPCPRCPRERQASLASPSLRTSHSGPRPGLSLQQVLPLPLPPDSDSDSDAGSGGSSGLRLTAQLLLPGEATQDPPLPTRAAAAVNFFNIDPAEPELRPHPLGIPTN
Chain of CYP2C9 (P11712 whole entry): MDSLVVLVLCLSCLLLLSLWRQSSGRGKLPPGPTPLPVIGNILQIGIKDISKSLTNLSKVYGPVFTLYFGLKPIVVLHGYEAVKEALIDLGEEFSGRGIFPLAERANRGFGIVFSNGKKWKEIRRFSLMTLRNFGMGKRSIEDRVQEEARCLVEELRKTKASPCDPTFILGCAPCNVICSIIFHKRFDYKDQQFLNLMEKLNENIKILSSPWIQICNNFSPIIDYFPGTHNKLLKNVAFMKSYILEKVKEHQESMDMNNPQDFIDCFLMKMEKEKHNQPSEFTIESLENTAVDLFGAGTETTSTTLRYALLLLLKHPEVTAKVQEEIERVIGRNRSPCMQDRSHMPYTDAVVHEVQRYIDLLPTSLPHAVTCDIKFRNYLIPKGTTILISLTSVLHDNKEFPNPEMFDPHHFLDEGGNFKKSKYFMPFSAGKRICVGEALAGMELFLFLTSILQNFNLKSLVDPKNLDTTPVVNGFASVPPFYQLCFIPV
Chain of CYP2D6 (P10635 whole entry): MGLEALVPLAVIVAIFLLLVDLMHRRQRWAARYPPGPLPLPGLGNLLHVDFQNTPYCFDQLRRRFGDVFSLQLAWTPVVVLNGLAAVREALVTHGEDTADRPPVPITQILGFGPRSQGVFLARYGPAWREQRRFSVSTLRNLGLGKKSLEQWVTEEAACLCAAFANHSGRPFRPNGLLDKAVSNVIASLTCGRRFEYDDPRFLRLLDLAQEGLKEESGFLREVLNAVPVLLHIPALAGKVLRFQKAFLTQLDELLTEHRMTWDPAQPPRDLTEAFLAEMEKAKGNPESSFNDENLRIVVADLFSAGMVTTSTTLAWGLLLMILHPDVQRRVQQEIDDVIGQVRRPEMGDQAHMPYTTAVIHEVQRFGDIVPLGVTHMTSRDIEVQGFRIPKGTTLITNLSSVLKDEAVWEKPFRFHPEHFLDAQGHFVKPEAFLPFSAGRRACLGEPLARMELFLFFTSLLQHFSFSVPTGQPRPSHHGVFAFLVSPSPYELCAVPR
Chain of CYP3A4 (P08684 whole entry): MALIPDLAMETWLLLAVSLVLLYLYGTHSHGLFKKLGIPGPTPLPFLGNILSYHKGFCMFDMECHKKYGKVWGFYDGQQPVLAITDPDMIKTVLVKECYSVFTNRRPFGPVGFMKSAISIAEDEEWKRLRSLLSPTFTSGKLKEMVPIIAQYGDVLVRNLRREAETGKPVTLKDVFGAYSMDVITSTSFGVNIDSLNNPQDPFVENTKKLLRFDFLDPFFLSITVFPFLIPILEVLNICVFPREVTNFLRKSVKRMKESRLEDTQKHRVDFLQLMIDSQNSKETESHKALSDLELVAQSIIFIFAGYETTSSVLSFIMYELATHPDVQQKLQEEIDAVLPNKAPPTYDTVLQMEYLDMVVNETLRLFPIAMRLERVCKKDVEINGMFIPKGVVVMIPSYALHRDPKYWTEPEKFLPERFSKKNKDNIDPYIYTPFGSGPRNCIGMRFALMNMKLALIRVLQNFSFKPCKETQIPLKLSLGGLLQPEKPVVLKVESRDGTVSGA
Chain of CYP2C19 (P33261 whole entry): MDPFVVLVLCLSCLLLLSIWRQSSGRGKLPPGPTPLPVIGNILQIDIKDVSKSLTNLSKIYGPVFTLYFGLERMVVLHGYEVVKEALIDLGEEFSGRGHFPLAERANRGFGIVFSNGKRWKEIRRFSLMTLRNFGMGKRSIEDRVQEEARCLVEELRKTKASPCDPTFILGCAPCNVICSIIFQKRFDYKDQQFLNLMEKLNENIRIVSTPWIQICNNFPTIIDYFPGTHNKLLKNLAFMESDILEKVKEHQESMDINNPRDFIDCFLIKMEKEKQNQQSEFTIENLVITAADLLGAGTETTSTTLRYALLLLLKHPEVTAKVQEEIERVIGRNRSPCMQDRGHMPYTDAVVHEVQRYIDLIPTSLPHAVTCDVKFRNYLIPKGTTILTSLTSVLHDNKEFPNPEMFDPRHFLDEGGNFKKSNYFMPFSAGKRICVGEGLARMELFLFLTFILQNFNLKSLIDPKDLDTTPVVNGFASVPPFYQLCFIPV

Row | inhibition [1] | pIC50 [2] | Compound | also measured
1 | 69% | 5.48 | Cc1ccc(N2CCc3c(NS(=O)(=O)c4cccc(C(F)(F)F)c4)n[nH]c3C2=O)cc1 | 
2 | 5.4% |  | Cc1ccc(N2CCc3c(NS(=O)(=O)c4cccc(Cl)c4)n[nH]c3C2=O)cc1 | 
3 | 95.2% | 6.24 | COc1ccc(N2CCc3c(NS(=O)(=O)c4cccc(F)c4)n[nH]c3C2=O)cc1 | activity at 10 µM [3]: 87.8%; remaining at 0.5 h [4]: 96.3%; activity at 10 µM [5]: 78.6%; activity at 10 µM [6]: 81.8%; activity at 10 µM [7]: 19.5%; activity at 10 µM [8]: 63.5%
4 | 18.1% |  | Cc1ccc(N2CCc3c(NS(=O)(=O)c4cccc(F)c4)n[nH]c3C2=O)cc1 | 
5 | 30.6% |  | COc1ccc(N2CCc3c(NS(=O)(=O)c4ccccc4)n[nH]c3C2=O)cc1 | 
6 | 63.3% | 5.15 | COc1ccc(N2CCc3c(NS(=O)(=O)c4cccc(OC)c4)n[nH]c3C2=O)cc1 | 
7 | 30.6% |  | COc1ccc(N2CCc3c(NS(=O)(=O)c4ccc(F)cc4)n[nH]c3C2=O)cc1 | 
8 | 23.5% |  | Cc1ccc(N2CCc3c(NS(=O)(=O)c4ccccc4)n[nH]c3C2=O)cc1 | 
9 | 63.2% | 5.17 | COc1cccc(S(=O)(=O)Nc2n[nH]c3c2CCN(c2ccc(C)cc2)C3=O)c1 | 
10 | 67.9% | 5.28 | Cc1ccc(N2CCc3c(NS(=O)(=O)c4ccc(F)cc4)n[nH]c3C2=O)cc1 | 

Second part, the compound before the results:

Row | Compound | inhibition [1] | pIC50 [2] | also measured
11 | COc1ccc(OC)c(S(=O)(=O)Nc2n[nH]c3c2CCN(c2ccc(C)cc2)C3=O)c1 | 3.8% |  | 
12 | O=C1c2[nH]nc(NS(=O)(=O)c3cccc4ccccc34)c2CCN1C1CCNCC1 | 89.5% | 6.11 | activity at 10 µM [3]: 95.1%; remaining at 0.5 h [4]: 101%; activity at 10 µM [5]: 94.5%; activity at 10 µM [6]: 99.8%; activity at 10 µM [7]: 16.7%; activity at 10 µM [8]: 67.7%
13 | COc1ccc(NS(=O)(=O)c2ccc(I)cc2)cc1N1CCN(C)CC1 | 97.7% |  | 
14 | COc1ccc(S(=O)(=O)Nc2n[nH]c3c2CCN(CC2CCNCC2)C3=O)cc1 | 15.1% |  | 
15 | CC(C)(C)c1ccc(S(=O)(=O)Nc2n[nH]c3c2CCN(CC2CCNCC2)C3=O)cc1 | 11.5% |  | 
16 | Cc1ccc(F)c(S(=O)(=O)Nc2n[nH]c3c2CCN(CC2CCNCC2)C3=O)c1 | 30.6% |  | 
17 | Cc1c(Cl)cccc1S(=O)(=O)Nc1n[nH]c2c1CCN(CC1CCNCC1)C2=O | 51.7% |  | 
18 | COc1ccc(S(=O)(=O)Nc2n[nH]c3c2CCN(C2CCNCC2)C3=O)cc1 | 26.1% |  | 
19 | O=C1c2[nH]nc(NS(=O)(=O)c3ccc4ccccc4c3)c2CCN1CC1CCNCC1 | 40.9% |  | 
20 | Cc1ccc(N2CCc3c(NS(=O)(=O)c4cc(C)ccc4F)n[nH]c3C2=O)cc1 | 25.9% |  | 
21 | O=C1c2[nH]nc(NS(=O)(=O)c3cccc4ccccc34)c2CCN1CC1CCNCC1 | 94.1% | 6.51 | activity at 10 µM [3]: 97.2%; remaining at 0.5 h [4]: 90.8%; Activity [9]: Active; Activity [10]: inactive; activity at 10 µM [5]: 98.4%; Ratio [11]: 5; activity at 10 µM [6]: 104%; Activity [12]: Active; activity at 10 µM [7]: 17.8%; activity at 10 µM [8]: 79.1%
22 | Cc1ccc(N2CCc3c(NS(=O)(=O)c4cccc(Cl)c4C)n[nH]c3C2=O)cc1 | 92.2% | 5.78 | 
23 | Cc1ccc(N2CCc3c(NS(=O)(=O)c4ccccc4F)n[nH]c3C2=O)cc1 | 29.6% |  | 
24 | O=C1c2[nH]nc(NS(=O)(=O)c3cccc(Cl)c3)c2CCN1CC1CCNCC1 | 31% |  | 

— ChEMBL document CHEMBL2406983, “Synthesis and the 5-HT6 receptor antagonistic effect of 3-arylsulfonylamino-5,6-dihydro-6-substituted pyrazolo[3,4]pyridinones for neuropathic pain treatment” (Bioorg Med Chem Lett, 2013)
